Measured values pooled from the literature.
Lines come from different studies, so protocols differ.
Target: RAC-alpha serine/threonine-protein kinase (AKT1, Homo sapiens, UniProt P31749)

CCN1CCN(Cc2ccc(C(=O)Nc3ccc(C)c(Oc4ccc5c(c4)CC(=O)N5)c3)cc2C(F)(F)F)CC1
remaining binding (binding, competition with immobilised ligand; 1 µM): 94%

Cc1c(C(=O)O)cc(-c2ccc(C3CCNCC3)cc2)c2ccc(-c3ccc(C(F)(F)F)cc3)cc12
remaining binding (binding, competition with immobilised ligand; 1 µM): 100%

N#Cc1ccccc1CSc1nnc2c(n1)[nH]c1ccccc12
remaining binding (binding, competition with immobilised ligand; 10 µM): 85%

CN(c1nccc(-c2cnn3ncccc23)n1)C1CC1
remaining binding (binding; 1 µM): 100%

C[C@@H]1CN(c2ccc3ncc(-c4ccc5[nH]nc(C6CC6)c5c4)n3n2)C[C@H](C)O1
remaining binding (binding, competition with immobilised ligand; 50 nM): 98%

CS(=O)(=O)N1CCCC(NC(=O)[C@H](CCC2CCCCC2)NC(=O)c2ccc(CNC(=O)c3cnc4ccccn34)cc2)C1 (stereo partly shown)
remaining binding (cell-free assay, competition with immobilised ligand; 0.1 µM): 100%

C[C@@H](c1ccc(-n2cnc3c(N)ncnc32)cc1)N1CCc2nn(C)c(Cc3ccccc3)c2C1=O
remaining binding (binding, competition with immobilised ligand; 0.1 µM): 100%

O=C(c1ccc(Nc2ncc(Cl)c(-c3ccc(Cl)s3)n2)cc1)N1CCC(N2CCCC2)CC1
remaining binding (binding, competition with immobilised ligand; 1 µM): 100%

CN1CCN(c2cnc3c(C4CCN(C(=O)c5ccc(OC(F)(F)F)cc5N)CC4)ncnc3c2)CC1
remaining binding (cell-free assay, competition with immobilised ligand; 1 µM): 100%

Cc1cnn2ncc(-c3ccnc(N(C)C)n3)c2c1
remaining binding (binding; 1 µM): 94%

Cc1cnc(Nc2ccc(C(=O)N3CCC(N4CCCC4)CC3)cc2)nc1-c1cc2ccccc2s1
remaining binding (binding, competition with immobilised ligand; 1 µM): 100%

C[C@@H]1CCN(c2nccc(-c3cnn4ncccc34)n2)C1
remaining binding (binding; 1 µM): 93%

COc1cnc(Nc2cccc(S(N)(=O)=O)c2)nc1N1CCN(c2ccccc2)C(=O)C1
remaining binding (binding, competition with immobilised ligand; 1 µM): 100%

O=C(NCC1CCOCC1)c1n[nH]cc1NC(=O)c1c(F)cccc1F
remaining binding (binding, competition with immobilised ligand; 1 µM): 95%

O=C(NCCCN1CCOCC1)c1ccc(Nc2ncc(Cl)c(-c3ccc(Cl)s3)n2)cc1
remaining binding (binding, competition with immobilised ligand; 1 µM): 100%

O=C(NCc1ncc(C(F)(F)F)cc1Cl)c1ccc2c(c1)C1(CCS(=O)(=O)CC1)[C@@H](C1CC1)N2S(=O)(=O)c1ccc(F)cc1
remaining binding (cell-free assay, competition with immobilised ligand; 1 µM): 94%

COc1cnc(Nc2cccc(S(N)(=O)=O)c2)nc1N1CCN(c2ccccc2)CC1
remaining binding (binding, competition with immobilised ligand; 1 µM): 100%

Cc1nc(Cc2cccc(C(F)(F)F)c2)sc1-c1ccc(C(N)=O)nc1
remaining binding (cell-free assay, competition with immobilised ligand; 1 µM): 82%

F[C@@H]1CCN(c2nccc(-c3cnn4ncccc34)n2)C1
remaining binding (binding; 1 µM): 100%

N#Cc1ccc(Nc2ccc3[nH]c(=O)[nH]c3c2)c(Cl)c1
remaining binding (cell-free assay, competition with immobilised ligand; 1 µM): 67%

COc1ncc2cc3ccccc3nc2c1C#N
remaining binding (cell-free assay, competition with immobilised ligand; 5 µM): 92%

O=C(Nc1cccnn1)N1CCC(=Cc2cccc(Oc3ccc(C(F)(F)F)cn3)c2)CC1
remaining binding (cell-free assay, competition with immobilised ligand; 1 µM): 93%

N[C@H]1CCN(c2nccc(-c3cnn4ncccc34)n2)C1
remaining binding (binding; 1 µM): 97%

O=C(NCCCC1CCCCC1)c1ccc(CNC(=O)c2cnn(-c3ccccc3)c2C(F)(F)F)cc1
remaining binding (cell-free assay, competition with immobilised ligand; 0.1 µM): 100%

CN(C)c1ncc(F)c(-c2cnn3ncccc23)n1
remaining binding (binding; 1 µM): 100%
